# In ChEMBL document CHEMBL2163271, “Antitumor agents 295. E-ring hydroxylated antofine and cryptopleurine analogues as antiproliferative agents: design, synthesis, and mechanistic studies” (J Med Chem, 2012):
# Activity calls are given as the source filed them. No cut-off for these calls is given here.
# Assays:
# A549 [1] = assay: Downregulation of PECALM mRNA expression in human A549 cells by microarray analysis relative to control; format: functional
# Summary of the method: (§1)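 Gene expression profiling of treated versus untreated A549 cells, with pathways analysed in the MetaCore database.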
# A549 [2] = assay: Downregulation of EEA1 mRNA expression in human A549 cells by microarray analysis relative to control; format: functional; summary of the method: as §1
# A549 [3] = assay: Downregulation of VTI1B mRNA expression in human A549 cells by microarray analysis relative to control; format: functional; summary of the method: as §1
# A549 [4] = assay: Downregulation of Eps 15 mRNA expression in human A549 cells by microarray analysis relative to control; format: functional; summary of the method: as §1
# A549 [5] = assay: Downregulation of SNAP-25 mRNA expression in human A549 cells by microarray analysis relative to control; format: functional; summary of the method: as §1
# A549 [6] = assay: Downregulation of PLEKHA8 mRNA expression in human A549 cells by microarray analysis relative to control; format: functional; summary of the method: as §1
# A549 [7] = assay: Downregulation of syntazin 7 mRNA expression in human A549 cells by microarray analysis relative to control; format: functional; summary of the method: as §1
# A549 [8] = assay: Downregulation of rabaptin-5 mRNA expression in human A549 cells by microarray analysis relative to control; format: functional; summary of the method: as §1
# A549 [9] = assay: Downregulation of myosin 5b mRNA expression in human A549 cells by microarray analysis relative to control; format: functional; summary of the method: as §1
# A549 [10] = assay: Downregulation of collagen 4 mRNA expression in human A549 cells by microarray analysis relative to control; format: functional; summary of the method: as §1
# A549 [11] = assay: Downregulation of PI3K reg class 1A mRNA expression in human A549 cells by microarray analysis relative to control; format: functional; summary of the method: as §1
# A549 [12] = assay: Downregulation of FRS2 mRNA expression in human A549 cells by microarray analysis relative to control; format: functional; summary of the method: as §1
# A549 [13] = assay: Downregulation of PLAU mRNA expression in human A549 cells by microarray analysis relative to control; format: functional; summary of the method: as §1
# A549 [14] = assay: Downregulation of PI3K cat class 1A mRNA expression in human A549 cells by microarray analysis relative to control; format: functional; summary of the method: as §1
# A549 [15] = assay: Downregulation of XIAP mRNA expression in human A549 cells by microarray analysis relative to control; format: functional; summary of the method: as §1
# A549 [16] = assay: Downregulation of DYRK2 mRNA expression in human A549 cells by microarray analysis relative to control; format: functional; summary of the method: as §1
# A549 [17] = assay: Downregulation of fibronectin mRNA expression in human A549 cells by microarray analysis relative to control; format: functional; summary of the method: as §1
# A549 [18] = assay: Downregulation of FBXW mRNA expression in human A549 cells by microarray analysis relative to control; format: functional; summary of the method: as §1
# A549 [19] = assay: Downregulation of cAMP dependent PKA cat mRNA expression in human A549 cells by microarray analysis relative to control; format: functional; summary of the method: as §1
# A549 [20] = assay: Downregulation of SKP2 mRNA expression in human A549 cells by microarray analysis relative to control; format: functional; summary of the method: as §1
# A549 [21] = assay: Downregulation of casein kinase 1 mRNA expression in human A549 cells by microarray analysis relative to control; format: functional; summary of the method: as §1
# A549 [22] = assay: Downregulation of SAP18 mRNA expression in human A549 cells by microarray analysis relative to control; format: functional; summary of the method: as §1
# A549 [23] = assay: Downregulation of CDK11 mRNA expression in human A549 cells by microarray analysis relative to control; format: functional; summary of the method: as §1
# A549 [24] = assay: Downregulation of HSP90 mRNA expression in human A549 cells by microarray analysis relative to control; format: functional; summary of the method: as §1
# A549 [25] = assay: Upregulation of ubiquitin mRNA expression in human A549 cells by microarray analysis relative to control; format: functional; summary of the method: as §1
# A549 [26] = assay: Downregulation of cyclin D protein expression in human A549 cells at 3.6 to 100 nM after 48 hrs by Western blot analysis; format: functional, cell-based
# A549 [27] = assay: Downregulation of HSP90 protein expression in human A549 cells at 3.6 to 100 nM after 48 hrs by Western blot analysis; format: functional, cell-based
# Summary of the method: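 A549 cells treated with graded compound concentrations for 48 h. Whole-cell extracts were immunoblotted with antibody against HSP90.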
# A549 [28] = assay: Downregulation of HSP90 expression in human A549 cells at 3.6 nM after 48 hrs by RT-PCR analysis; format: functional, cell-based
# Summary of the method: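 A549 cells exposed at 3.6 nM for 48 h. Transcript levels were measured by RT-PCR and compared with untreated cells.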
# A549 [29] = assay: Cytotoxicity against human A549 cells assessed as decrease in cell number at 60 nM after 48 hrs by inverted phase-contrast microscopy; format: functional, cell-based
# Summary of the method: (§2)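 A549 cells exposed to a rising concentration series for 48 h, including 60 nM. Cells were viewed under an inverted phase-contrast microscope and photographed, and cell number and morphology were scored by eye.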
# A549 [30] = assay: Cytotoxicity against human A549 cells assessed as effect on cell morphology at 60 nM after 48 hrs by inverted phase-contrast microscopy; format: functional, cell-based; summary of the method: as §2
# MRC5 = assay: Cytotoxicity against human MRC5 cells assessed as cell viability after 48 hrs by SRB assay; format: functional, cell-based; conditions: MRC5, 48 h
# PC-9 = assay: Cytotoxicity against human PC9 cells assessed as cell viability after 48 hrs by SRB assay; format: functional, cell-based; conditions: PC-9, 48 h
# Summary of the method: (§3)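 Human NSCLC lines (CL1-0, CL1-5, PC9, PC9IR) exposed to increasing compound concentrations for 48 h. Growth read by sulforhodamine B (SRB) staining, with IC50 in nM taken from the dose-response.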
# [31] = Cytotoxicity against human PC9IR cells assessed as cell viability after 48 hrs by SRB assay; format: functional, cell-based; summary of the method: as §3
# A549 [32] = assay: Cytotoxicity against human A549 cells assessed as cell viability after 48 hrs by SRB assay; format: functional, cell-based; conditions: A549, 48 h
# [33] = Cytotoxicity against human CL1-0 cells assessed as cell viability after 48 hrs by SRB assay; format: functional, cell-based; conditions: CL1-0, 48 h; summary of the method: as §3
# [34] = Cytotoxicity against human CL1-5 cells assessed as cell viability after 48 hrs by SRB assay; format: functional, cell-based; conditions: CL1-5, 48 h; summary of the method: as §3
# SK-BR-3 = assay: Cytotoxicity against human SKBR3 cells after 2 hrs by methylene blue staining-based spectrophotometric analysis; format: functional, cell-based; conditions: SK-BR-3, 2 h
# KB = assay: Cytotoxicity against human KB cells after 2 hrs by methylene blue staining-based spectrophotometric analysis; format: functional, cell-based
# [35] = Cytotoxicity against human KBVIN cells overexpressing P-gp after 2 hrs by methylene blue staining-based spectrophotometric analysis; format: functional, cell-based
# DU-145 = assay: Cytotoxicity against human DU145 cells after 2 hrs by methylene blue staining-based spectrophotometric analysis; format: functional, cell-based; conditions: DU-145, 2 h
# A549 [36] = assay: Cytotoxicity against human A549 cells after 2 hrs by methylene blue staining-based spectrophotometric analysis; format: functional, cell-based; conditions: A549, 2 h
# A549 [37] = assay: Downregulation of beta-catenin expression in human A549 cells at 3.6 nM after 48 hrs by RT-PCR analysis
# A549 [38] = assay: Downregulation of beta-catenin mRNA expression in human A549 cells by microarray analysis relative to control
# A549 [39] = assay: Downregulation of beta-catenin protein expression in human A549 cells at 3.6 to 100 nM after 48 hrs by Western blot analysis
smiles,measurement,setting,value
COc1ccc2c3c(c4cc(OC)c(OC)cc4c2c1)C[C@H]1C[C@H](O)CCN1C3,fold change (FC),A549 [1],<10
same,fold change (FC),A549 [2],<10
same,fold change (FC),A549 [3],<10
same,fold change (FC),A549 [4],<10
same,fold change (FC),A549 [5],<10
same,fold change (FC),A549 [6],<10
same,fold change (FC),A549 [7],<10
same,fold change (FC),A549 [8],<10
same,fold change (FC),A549 [9],<10
same,fold change (FC),A549 [10],<10
same,fold change (FC),A549 [11],<10
same,fold change (FC),A549 [12],<10
same,fold change (FC),A549 [13],<10
same,fold change (FC),A549 [14],<10
same,fold change (FC),A549 [15],<10
same,fold change (FC),A549 [16],<10
same,fold change (FC),A549 [17],<10
same,fold change (FC),A549 [18],<10
same,fold change (FC),A549 [19],<10
same,fold change (FC),A549 [20],<10
same,fold change (FC),A549 [21],<10
same,fold change (FC),A549 [22],<10
same,fold change (FC),A549 [23],<10
same,fold change (FC),A549 [24],<10
same,fold change (FC),A549 [25],>10
same,Activity,A549 [26],Active
same,Activity,A549 [27],Active
same,Activity,A549 [28],Active
same,Activity,A549 [29],Active
same,Activity,A549 [30],inactive
same,IC50,MRC5,98 nM
same,IC50,PC-9,8.2 nM
same,IC50,[31],43.2 nM
same,IC50,A549 [32],9 nM
same,IC50,[33],58.4 nM
same,IC50,[34],8.7 nM
same,IC50,SK-BR-3,72 nM
same,IC50,KB,23 nM
same,IC50,[35],25 nM
same,IC50,DU-145,11 nM
same,IC50,A549 [36],22 nM
same,Activity,A549 [37],Active
same,fold change (FC),A549 [38],<10
same,Activity,A549 [39],Active
COc1ccc2c3c(c4cc(OC)c(OC)cc4c2c1)C[C@H]1C[C@H](OC)CCN1C3,IC50,KB,100 nM
same,IC50,[35],66 nM
same,IC50,DU-145,56 nM
same,IC50,A549 [36],25 nM
CC[C@@]1(O)CCN2Cc3c(c4cc(OC)c(OC)cc4c4cc(OC)ccc34)C[C@H]2C1,IC50,KB,920 nM
same,IC50,[35],870 nM
same,IC50,DU-145,770 nM
same,IC50,A549 [36],990 nM
COc1ccc2c3c(c4cc(OC)c(OC)cc4c2c1)C[C@H]1CC(=O)CCN1C3,IC50,KB,50 nM
same,IC50,[35],43 nM
same,IC50,DU-145,45 nM
same,IC50,A549 [36],28 nM
COc1ccc2c3c(c4cc(OC)c(OC)cc4c2c1)C[C@H]1C[C@@H](O)CN1C3,IC50,KB,780 nM
same,IC50,[35],640 nM
same,IC50,DU-145,700 nM
same,IC50,A549 [36],610 nM
COc1ccc2c3c(c4cc(OC)c(OC)cc4c2c1)C[C@H]1C[C@@H](O)[C@H](O)CN1C3,IC50,KB,17500 nM
same,IC50,[35],12600 nM
same,IC50,DU-145,1710 nM
same,IC50,A549 [36],14500 nM
COc1ccc2c3c(c4cc(OC)c(OC)cc4c2c1)C[C@H]1CCCN1C3 [(-)-ANTOFINE],IC50,[35],25 nM
COc1ccc2c3c(c4cc(OC)c(OC)cc4c2c1)C[C@H]1CC(=O)CN1C3,IC50,KB,500 nM
same,IC50,[35],430 nM
same,IC50,DU-145,710 nM
same,IC50,A549 [36],290 nM
COc1ccc2c3c(c4cc(OC)c(OC)cc4c2c1)C[C@H]1[C@@H](O)CCCN1C3,IC50,KB,25 nM
same,IC50,[35],25 nM
same,IC50,DU-145,33 nM
same,IC50,A549 [36],10 nM
COc1ccc2c3c(c4cc(OC)c(OC)cc4c2c1)C[C@H]1C[C@H](O)CN1C3,IC50,KB,1810 nM
same,IC50,[35],2210 nM
same,IC50,DU-145,1800 nM
same,IC50,A549 [36],2270 nM
COc1ccc2c3c(c4cc(OC)c(OC)cc4c2c1)C[C@H]1CCC(=O)CN1C3,IC50,SK-BR-3,3340 nM
same,IC50,KB,734 nM
same,IC50,[35],1480 nM
same,IC50,DU-145,1700 nM
same,IC50,A549 [36],910 nM
